The target in experiment [1] is T1, DNA topoisomerase 1 (Homo sapiens) (UniProt P11387).
T1 sequence (whole entry): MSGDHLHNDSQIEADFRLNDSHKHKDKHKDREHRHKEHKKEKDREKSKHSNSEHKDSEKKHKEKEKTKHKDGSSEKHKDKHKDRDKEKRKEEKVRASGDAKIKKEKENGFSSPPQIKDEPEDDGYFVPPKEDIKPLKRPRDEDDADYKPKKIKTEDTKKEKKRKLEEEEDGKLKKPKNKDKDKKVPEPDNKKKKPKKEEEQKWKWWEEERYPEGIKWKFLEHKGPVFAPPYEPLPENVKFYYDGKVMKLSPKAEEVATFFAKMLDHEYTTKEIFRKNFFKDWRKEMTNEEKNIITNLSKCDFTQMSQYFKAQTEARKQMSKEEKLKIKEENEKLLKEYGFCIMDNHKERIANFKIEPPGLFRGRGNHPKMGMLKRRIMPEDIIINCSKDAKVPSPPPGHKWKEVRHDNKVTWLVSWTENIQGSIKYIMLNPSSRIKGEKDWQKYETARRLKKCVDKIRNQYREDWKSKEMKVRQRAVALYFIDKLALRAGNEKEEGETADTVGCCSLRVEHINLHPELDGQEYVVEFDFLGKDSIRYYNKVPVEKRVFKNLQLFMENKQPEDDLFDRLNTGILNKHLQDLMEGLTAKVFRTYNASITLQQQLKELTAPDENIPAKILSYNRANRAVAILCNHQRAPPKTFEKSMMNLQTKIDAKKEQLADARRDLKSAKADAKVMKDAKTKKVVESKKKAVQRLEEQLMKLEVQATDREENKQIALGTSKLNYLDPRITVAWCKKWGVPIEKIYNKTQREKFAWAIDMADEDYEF
The experiment can be described thus: (§1) Inhibition of human recombinant DNA topoisomerase1. An outline of the steps: (§2)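 Recombinant human topo I (2 units) relaxing pBR322 DNA (0.25 µg). Buffer: 10 mM Tris-HCl pH 7.9, 1 mM EDTA, 150 mM NaCl, 0.1% BSA, 0.1 mM spermidine, 5% glycerol. Inhibitor added in 10% DMSO; 30 min at 37 °C. Sarkosyl stop, 1% agarose/TAE gel, EtBr stain, relaxed DNA seen under UV.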

Another experiment is filed under the species Homo sapiens. Description: (§3) Inhibition of human recombinant DNA topoisomerase-2. An outline of the steps:
(§4)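 Recombinant human topo II (2 units) relaxing supercoiled pUC19 DNA (0.25 µg). Inhibitor added in 10% DMSO; 30 min at 37 °C. Stopped with sarkosyl loading buffer, run on 1% agarose in TAE, EtBr stain, conversion to relaxed form scored under UV.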

Another experiment deals with HL-60. Description: Cytotoxicity against human HL60 cells by MTT assay. Format: functional, cell-based. An outline of the steps: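 HL-60 human promyelocytic leukemia cells grown in RPMI 1640 with 10% FBS, penicillin and streptomycin at 37 °C under 5% CO2. Cells plated at 3 × 10^5 per well with a range of alkaloid concentrations. Compounds supplied as 10 mM PBS stocks and diluted into growth medium just before use. Survival read out by MTT.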

Experiment [2] is described as follows: as §3. An outline of the steps: as §4
The target of another experiment is T2, DNA topoisomerase 1 (Homo sapiens, UniProt P11387).
T2 sequence (P11387 whole entry): T1 sequence (whole entry)
The experiment is described as §1. An outline of the steps:
as §2

Calls of active or inactive are those of the source. The calls are words filed in the database; no cut-off is given here.

By IC50 is commonly meant the point on the concentration scale where inhibition reaches its midpoint.

Take `COC(=O)[C@H]1[C@H]2C[C@@H]3c4[nH]c5ccccc5c4CCN3C[C@H]2CC[C@@H]1O`: the result (in experiment [1]; in the experiment filed under Homo sapiens; with HL-60) was inactive.

As for `CC[C@@]1(O)C(=O)OCc2c1cc1n(c2=O)Cc2cc3ccccc3nc2-1` [CAMPTOTHECIN], the figures for the IC50 (in experiment [2]; with HL-60) were over 1000 µM and 130 µM, respectively.

Take `COC(=O)[C@H]1[C@H]2C[C@@H]3c4[nH]c5cc(OC)ccc5c4CCN3C[C@H]2C[C@@H](OC(=O)/C=C/c2cc(OC)c(OC)c(OC)c2)[C@@H]1OC`: the result (in experiment [1]; in the experiment filed under Homo sapiens; with HL-60) was inactive.

Consider `COc1cc([C@@H]2c3cc4c(cc3[C@@H](O[C@@H]3O[C@@H]5CO[C@@H](C)O[C@H]5[C@H](O)[C@H]3O)[C@H]3COC(=O)[C@H]23)OCO4)cc(OC)c1O` [ETOPOSIDE], for which the concentration for half-maximal inhibition (IC50) on DNA topoisomerase 1 was over 1000 µM; in experiment [2], 40 µM; with HL-60 it was 150 µM.

Regarding `O=C(O)[C@H]1[C@H]2C[C@@H]3c4[nH]c5ccccc5c4CCN3C[C@H]2CC[C@@H]1O` [ISORAUHIMBINIC ACID], the half-maximal inhibitory concentration (IC50) on DNA topoisomerase 1 amounted to 40 µM; in experiment [2], 175 µM; with HL-60, 125 µM.

For `COC(=O)[C@H]1[C@H]2C[C@@H]3c4[nH]c5cc(OC)ccc5c4CCN3C[C@H]2C[C@@H](OC(=O)c2cc(OC)c(OC)c(OC)c2)[C@@H]1OC` [RESERPINE], the values for the IC50 (on DNA topoisomerase 1; in experiment [2]; in the experiment on HL-60) were 160 µM, 20 µM and 67 µM, respectively.

Turning to `COC(=O)[C@@H]1[C@H]2C[C@H]3c4[nH]c5ccccc5c4CCN3C[C@@H]2CC[C@@H]1O` [YOHIMBINE], the result (in experiment [1]; in the experiment filed under Homo sapiens; in the experiment with HL-60) was inactive. Further, the IC50 was determined as 30 µM on DNA topoisomerase 1, 125 µM in experiment [2] and 84 µM in the experiment on HL-60.

`COC(=O)[C@H]1[C@H]2C[C@@H]3c4[nH]c5ccccc5c4CCN3C[C@H]2CC(O)[C@@H]1O` (stereo partly specified): the result (in experiment [1]; in the experiment filed under Homo sapiens; in the experiment on HL-60) was inactive.

The values above are taken from ChEMBL document CHEMBL1158781, “Indole alkaloids and other constituents of Rauwolfia serpentina” (J Nat Prod, 2005).
